Results reported in ChEMBL document CHEMBL5303300, “EUbOPEN Chemogenomics Library - Multiplex” (2023).
Several values for one entry are separate records, joined by “and”; a condition that tells them apart may be missing. Identical values can stand only once.

System: HEK-293T
Experiment: Multiplex assay against HEK293T
Format: toxicity, cell-based
Details: human, number of replicates 2
Summary of the method: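 Compound was added to live cells that had been stained at seeding with Hoechst33342, BioTracker Green Microtubule Cytoskeleton Dye, MitoTracker Red and Annexin V Alexa Fluor 680, and imaging followed on a CQ1 microscope at 37°C and 5% CO2. CellPathfinder machine-learning gating divided cells into Hoechst high-intensity objects or normal cells, normal cells into healthy, pyknosed or fragmented nuclei, and pyknosed cells into mitotic or apoptotic. Tubulin, mitochondrial-mass and membrane-permeability phenotypes are per cents of healthy-nucleus cells.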

[1] = 12 h, 1 µM, compound concentration 1 uM
[2] = 12 h, 10 µM, compound concentration 10 uM
[3] = 24 h, 1 µM, compound concentration 1 uM
[4] = 24 h, 10 µM, compound concentration 10 uM
[5] = 48 h, 1 µM, compound concentration 1 uM
[6] = 48 h, 10 µM, compound concentration 10 uM

CC(C)S(=O)(=O)c1ccccc1Nc1nc(N[C@@H]2CCCN(CCCCCCCNC(=O)COc3cccc4c3C(=O)N(C3CCC(=O)N(C)C3=O)C4=O)C2)ncc1Cl (some centres not stated)
Population Apoptotic (%) [1]: 55% and 78%
Population Fragmented Nuclei (%) [1]: 6% and 3%
Population Healthy Nuclei (%) [1]: 84% and 81%
Population Hoechst High Intensity Objects (%) [1]: 11%
Population Membrane Permeable-Phenotype (%) [1]: 0%
Population Mitochondria Different-Phenotype (%) [1]: 39% and 45%
Population Mitotic Cells (%) [1]: 44% and 21%
Population Normal (%) [1]: 88%
Population Pyknosed Nuclei (%) [1]: 8% and 14%
Population Tubulin-Different-Phenotype (%) [1]: 56% and 62%
Total Cell Count [1]: 479 and 318
Population Apoptotic (%) [2]: 60% and 74%
Population Fragmented Nuclei (%) [2]: 3%
Population Healthy Nuclei (%) [2]: 69% and 72%
Population Hoechst High Intensity Objects (%) [2]: 18% and 14%
Population Membrane Permeable-Phenotype (%) [2]: 2% and 3%
Population Mitochondria Different-Phenotype (%) [2]: 76%
Population Mitotic Cells (%) [2]: 39% and 25%
Population Normal (%) [2]: 81% and 85%
Population Pyknosed Nuclei (%) [2]: 26% and 24%
Population Tubulin-Different-Phenotype (%) [2]: 49% and 77%
Total Cell Count [2]: 464 and 428
Population Apoptotic (%) [3]: 48% and 83%
Population Fragmented Nuclei (%) [3]: 2% and 4%
Population Healthy Nuclei (%) [3]: 90% and 85%
Population Hoechst High Intensity Objects (%) [3]: 7%
Population Membrane Permeable-Phenotype (%) [3]: 0%
Population Mitochondria Different-Phenotype (%) [3]: 20% and 21%
Population Normal (%) [3]: 92%
Population Pyknosed Nuclei (%) [3]: 7% and 10%
Population Tubulin-Different-Phenotype (%) [3]: 40%
Total Cell Count [3]: 702 and 488
Population Apoptotic (%) [4]: 82%
Population Fragmented Nuclei (%) [4]: 4% and 5%
Population Healthy Nuclei (%) [4]: 78%
Population Hoechst High Intensity Objects (%) [4]: 18% and 16%
Population Membrane Permeable-Phenotype (%) [4]: 0% and 1%
Population Mitochondria Different-Phenotype (%) [4]: 80% and 91%
Population Mitotic Cells (%) [4]: 17%
Population Normal (%) [4]: 81% and 83%
Population Pyknosed Nuclei (%) [4]: 17% and 16%
Population Tubulin-Different-Phenotype (%) [4]: 90% and 92%
Total Cell Count [4]: 438 and 432
Population Apoptotic (%) [5]: 40% and 66%
Population Fragmented Nuclei (%) [5]: 8% and 4%
Population Healthy Nuclei (%) [5]: 85%
Population Hoechst High Intensity Objects (%) [5]: 8% and 7%
Population Membrane Permeable-Phenotype (%) [5]: 2% and 1%
Population Mitochondria Different-Phenotype (%) [5]: 7% and 11%
Population Mitotic Cells (%) [5]: 60% and 33%
Population Normal (%) [5]: 91% and 92%
Population Pyknosed Nuclei (%) [5]: 5% and 9%
Population Tubulin-Different-Phenotype (%) [5]: 26% and 27%
Total Cell Count [5]: 1045 and 630
Population Apoptotic (%) [6]: 81% and 86%
Population Fragmented Nuclei (%) [6]: 5%
Population Healthy Nuclei (%) [6]: 82% and 78%
Population Hoechst High Intensity Objects (%) [6]: 17% and 20%
Population Membrane Permeable-Phenotype (%) [6]: 0%
Population Mitochondria Different-Phenotype (%) [6]: 46% and 78%
Population Mitotic Cells (%) [6]: 18% and 14%
Population Normal (%) [6]: 82% and 79%
Population Pyknosed Nuclei (%) [6]: 11% and 16%
Population Tubulin-Different-Phenotype (%) [6]: 57% and 65%
Total Cell Count [6]: 458 and 378

COc1cc(OC)cc(C(=O)NNC(=O)Nc2cccc3ccccc23)c1
Population Apoptotic (%) [1]: 42% and 53%
Population Fragmented Nuclei (%) [1]: 2% and 1%
Population Healthy Nuclei (%) [1]: 86% and 85%
Population Hoechst High Intensity Objects (%) [1]: 4%
Population Membrane Permeable-Phenotype (%) [1]: 1% and 2%
Population Mitochondria Different-Phenotype (%) [1]: 14% and 16%
Population Mitotic Cells (%) [1]: 57% and 46%
Population Normal (%) [1]: 95%
Population Pyknosed Nuclei (%) [1]: 10% and 13%
Population Tubulin-Different-Phenotype (%) [1]: 43% and 47%
Total Cell Count [1]: 709 and 572
Population Apoptotic (%) [2]: 42% and 34%
Population Fragmented Nuclei (%) [2]: 3%
Population Healthy Nuclei (%) [2]: 84% and 83%
Population Hoechst High Intensity Objects (%) [2]: 6% and 4%
Population Membrane Permeable-Phenotype (%) [2]: 5% and 4%
Population Mitochondria Different-Phenotype (%) [2]: 15% and 12%
Population Mitotic Cells (%) [2]: 57% and 65%
Population Normal (%) [2]: 93% and 95%
Population Pyknosed Nuclei (%) [2]: 12% and 13%
Population Tubulin-Different-Phenotype (%) [2]: 60% and 46%
Total Cell Count [2]: 571 and 696
Population Apoptotic (%) [3]: 25% and 34%
Population Fragmented Nuclei (%) [3]: 3%
Population Healthy Nuclei (%) [3]: 90% and 89%
Population Hoechst High Intensity Objects (%) [3]: 8% and 6%
Population Membrane Permeable-Phenotype (%) [3]: 2%
Population Mitochondria Different-Phenotype (%) [3]: 4%
Population Mitotic Cells (%) [3]: 74% and 65%
Population Normal (%) [3]: 91% and 93%
Population Pyknosed Nuclei (%) [3]: 5% and 6%
Population Tubulin-Different-Phenotype (%) [3]: 28% and 29%
Total Cell Count [3]: 1130 and 899
Population Apoptotic (%) [4]: 36% and 29%
Population Fragmented Nuclei (%) [4]: 4% and 6%
Population Healthy Nuclei (%) [4]: 84% and 86%
Population Hoechst High Intensity Objects (%) [4]: 6% and 4%
Population Membrane Permeable-Phenotype (%) [4]: 4% and 3%
Population Mitochondria Different-Phenotype (%) [4]: 9% and 4%
Population Mitotic Cells (%) [4]: 63% and 70%
Population Normal (%) [4]: 93% and 95%
Population Pyknosed Nuclei (%) [4]: 11% and 6%
Population Tubulin-Different-Phenotype (%) [4]: 50% and 27%
Total Cell Count [4]: 700 and 1003
Population Apoptotic (%) [5]: 8% and 15%
Population Fragmented Nuclei (%) [5]: 12% and 9%
Population Healthy Nuclei (%) [5]: 84% and 87%
Population Hoechst High Intensity Objects (%) [5]: 9%
Population Membrane Permeable-Phenotype (%) [5]: 4%
Population Mitochondria Different-Phenotype (%) [5]: 0%
Population Mitotic Cells (%) [5]: 91% and 84%
Population Normal (%) [5]: 91% and 90%
Population Pyknosed Nuclei (%) [5]: 3% and 2%
Population Tubulin-Different-Phenotype (%) [5]: 11% and 16%
Total Cell Count [5]: 2889 and 1933
Population Apoptotic (%) [6]: 8% and 17%
Population Fragmented Nuclei (%) [6]: 10% and 12%
Population Healthy Nuclei (%) [6]: 82% and 84%
Population Hoechst High Intensity Objects (%) [6]: 6% and 8%
Population Membrane Permeable-Phenotype (%) [6]: 4% and 5%
Population Mitochondria Different-Phenotype (%) [6]: 3% and 0%
Population Mitotic Cells (%) [6]: 91% and 82%
Population Normal (%) [6]: 93% and 91%
Population Pyknosed Nuclei (%) [6]: 6% and 3%
Population Tubulin-Different-Phenotype (%) [6]: 30% and 17%
Total Cell Count [6]: 1120 and 2017

CN(C)CC#Cc1ccc2[nH]c3c(c2c1)-c1nc(N)ncc1CCC3
Population Apoptotic (%) [1]: 52%
Population Fragmented Nuclei (%) [1]: 2% and 4%
Population Healthy Nuclei (%) [1]: 81% and 82%
Population Hoechst High Intensity Objects (%) [1]: 11% and 14%
Population Membrane Permeable-Phenotype (%) [1]: 8%
Population Mitochondria Different-Phenotype (%) [1]: 31% and 24%
Population Mitotic Cells (%) [1]: 47%
Population Normal (%) [1]: 89% and 85%
Population Pyknosed Nuclei (%) [1]: 16% and 12%
Population Tubulin-Different-Phenotype (%) [1]: 96%
Total Cell Count [1]: 491 and 406
Population Apoptotic (%) [2]: 52% and 44%
Population Fragmented Nuclei (%) [2]: 3%
Population Healthy Nuclei (%) [2]: 73%
Population Hoechst High Intensity Objects (%) [2]: 12%
Population Membrane Permeable-Phenotype (%) [2]: 5% and 4%
Population Mitochondria Different-Phenotype (%) [2]: 28% and 23%
Population Mitotic Cells (%) [2]: 47% and 55%
Population Normal (%) [2]: 87%
Population Pyknosed Nuclei (%) [2]: 22% and 23%
Population Tubulin-Different-Phenotype (%) [2]: 93% and 96%
Total Cell Count [2]: 350 and 360
Population Apoptotic (%) [3]: 50% and 63%
Population Fragmented Nuclei (%) [3]: 6% and 8%
Population Healthy Nuclei (%) [3]: 83% and 80%
Population Hoechst High Intensity Objects (%) [3]: 11%
Population Membrane Permeable-Phenotype (%) [3]: 14% and 19%
Population Mitochondria Different-Phenotype (%) [3]: 11% and 8%
Population Mitotic Cells (%) [3]: 49% and 36%
Population Normal (%) [3]: 88%
Population Pyknosed Nuclei (%) [3]: 9% and 11%
Population Tubulin-Different-Phenotype (%) [3]: 97% and 95%
Total Cell Count [3]: 646 and 621
Population Apoptotic (%) [4]: 50% and 55%
Population Fragmented Nuclei (%) [4]: 3% and 5%
Population Healthy Nuclei (%) [4]: 75% and 77%
Population Hoechst High Intensity Objects (%) [4]: 16% and 11%
Population Membrane Permeable-Phenotype (%) [4]: 8% and 5%
Population Mitochondria Different-Phenotype (%) [4]: 12% and 9%
Population Mitotic Cells (%) [4]: 50% and 44%
Population Normal (%) [4]: 83% and 88%
Population Pyknosed Nuclei (%) [4]: 20% and 16%
Population Tubulin-Different-Phenotype (%) [4]: 88% and 94%
Total Cell Count [4]: 381 and 452
Population Apoptotic (%) [5]: 54% and 48%
Population Fragmented Nuclei (%) [5]: 17%
Population Healthy Nuclei (%) [5]: 78% and 77%
Population Hoechst High Intensity Objects (%) [5]: 13% and 9%
Population Membrane Permeable-Phenotype (%) [5]: 34% and 42%
Population Mitochondria Different-Phenotype (%) [5]: 0%
Population Mitotic Cells (%) [5]: 45% and 51%
Population Normal (%) [5]: 86% and 90%
Population Pyknosed Nuclei (%) [5]: 4%
Population Tubulin-Different-Phenotype (%) [5]: 85% and 83%
Total Cell Count [5]: 1491 and 1520
Population Apoptotic (%) [6]: 47% and 50%
Population Fragmented Nuclei (%) [6]: 8% and 6%
Population Healthy Nuclei (%) [6]: 71% and 79%
Population Hoechst High Intensity Objects (%) [6]: 20% and 18%
Population Membrane Permeable-Phenotype (%) [6]: 9% and 11%
Population Mitochondria Different-Phenotype (%) [6]: 1% and 0%
Population Mitotic Cells (%) [6]: 52% and 49%
Population Normal (%) [6]: 79% and 81%
Population Pyknosed Nuclei (%) [6]: 19% and 13%
Population Tubulin-Different-Phenotype (%) [6]: 93% and 90%
Total Cell Count [6]: 505 and 520
